Results as given in ChEMBL document CHEMBL1123841, “3-Carbonylacrylic derivatives as potential antimicrobial agents. Correlations between activity and reactivity toward cysteine” (J Med Chem, 1987).
≈ marks a conversion by molar mass, not a printed value.

Key:
Staphylococcus aureus = assay: Antimicrobial activity against Staphylococcus aureus(ATCC 6538) was determined; assay type: functional
How it was run: (§1)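 MIC determined by serial dilution in liquid medium; values expressed as micromoles/milliliter.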

[1] = Partition coefficient (logP); assay type: physicochemical; settings: octanol/water
How it was run: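 Octanol/water partition coefficient: some values measured experimentally by a standard literature procedure, with P = C_oct/C_H2O(1−α) correcting for ionization (α); the remaining values calculated by the method of Leo et al.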

Streptococcus pyogenes = assay: Antimicrobial activity against Streptococcus pyogenes A(IVM P 134) was determined; assay type: functional; how it was run: as §1
Microsporum canis = assay: Antimicrobial activity against Microsporum canis(ATCC 11621) was determined; assay type: functional; how it was run: as §1

SMILES	MIC (Staphylococcus aureus) [µM]	logP [1]	MIC (Streptococcus pyogenes) [µM]	MIC (Microsporum canis) [µM]
C/C(=C/C(=O)O)C(=O)c1ccc(C)cc1	> 15000	2.19	2000 (≈ 408 µg/mL)	3200 (≈ 654 µg/mL)
CCCCC(=O)/C(C)=C(/C)C(=O)O		0.9	3800 (≈ 700 µg/mL)	
C/C(=C/C(=O)c1ccc(C)cc1)C(=O)O	15000 (≈ 3060 µg/mL)	2.19	2000 (≈ 408 µg/mL)	3200 (≈ 654 µg/mL)
O=C(O)/C=C/C(=O)c1ccc(-c2ccccc2)cc1	80 (≈ 20.2 µg/mL)	3.9	6 (≈ 1.51 µg/mL)	
Cc1ccc(C(=O)/C=C/C(=O)O)cc1	1000 (≈ 190 µg/mL)	2.44	13 (≈ 2.47 µg/mL)	1000 (≈ 190 µg/mL)
CCCCCCCC(=O)/C(C)=C(/C)C(=O)O		2.4	320 (≈ 72.4 µg/mL)	
CCCCCCCCCCCC(=O)/C(C)=C(/C)C(=O)O		4.4	10 (≈ 2.82 µg/mL)	
C/C(=C\C(=O)c1ccc(C)cc1)C(=O)O	16000 (≈ 3270 µg/mL)	2.94	2000 (≈ 408 µg/mL)	1200 (≈ 245 µg/mL)
O=C(O)/C=C/C(=O)c1cccnc1	1000 (≈ 177 µg/mL)	0.26	50 (≈ 8.86 µg/mL)	
C/C(=C\C(=O)O)C(=O)c1ccc(C)cc1	15000 (≈ 3060 µg/mL)	2.94		3200 (≈ 654 µg/mL)

Continued, values first:

MIC (Staphylococcus aureus) [µM]	logP [1]	MIC (Streptococcus pyogenes) [µM]	MIC (Microsporum canis) [µM]	SMILES
1260 (≈ 222 µg/mL)	1.94	30 (≈ 5.29 µg/mL)	1000 (≈ 176 µg/mL)	O=C(O)/C=C/C(=O)c1ccccc1
18000 (≈ 3420 µg/mL)	2.44	2000 (≈ 380 µg/mL)		C/C(=C\C(=O)O)C(=O)c1ccccc1
40 (≈ 7.61 µg/mL)	2.24	10 (≈ 1.9 µg/mL)	2.6 (≈ 0.495 µg/mL)	COC(=O)/C=C/C(=O)c1ccccc1
160 (≈ 30.6 µg/mL)	0.56	42 (≈ 8.03 µg/mL)	5 (≈ 0.956 µg/mL)	COC(=O)/C=C/C(=O)c1cccnc1
50 (≈ 10.2 µg/mL)	2.74	24 (≈ 4.9 µg/mL)	50 (≈ 10.2 µg/mL)	COC(=O)/C=C/C(=O)c1ccc(C)cc1
> 16000	1.69	2200 (≈ 418 µg/mL)	16000 (≈ 3040 µg/mL)	C/C(=C/C(=O)O)C(=O)c1ccccc1
40 (≈ 7.61 µg/mL)	1.49	3 (≈ 0.571 µg/mL)	< 2	COC(=O)/C=C\C(=O)c1ccccc1
